Assay results from PMC3821739 (Organic & biomolecular chemistry, 2013).
Where two headings read alike, the source gives them in different places.

Tests used:
[1] = test system: RRE; conditions: cited from earlier work
[2] = test system: HIV-1 RRE IIB RNA; test: Dot blot assay, dissociation constant with wild-type RRE IIB RNA; type: binding; conditions: for loss of binding affinity compared to BPBA1: RRE IIB
[3] = test system: hexaloop RNA; test: Dot blot assay with RRE IIB variant hexaloop RNA; type: binding, HIV-1
[4] = target: stem B deleted RNA; test: Dot blot assay with RRE IIB variant stem B deleted RNA; type: binding, HIV-1
[5] = target: loop B/bulge A deleted RNA; test: Dot blot assay with RRE IIB variant loop B/bulge A deleted RNA; type: binding, HIV-1
[6] = test system: loop A(A-G)/B/bulge A deleted RNA; test: Dot blot assay with RRE IIB variant loop A; type: binding, HIV-1
[7] = test system: stem A/loop A deleted RNA; test: Dot blot assay with RRE IIB variant stem A/loop A deleted RNA; type: binding, HIV-1
[8] = test system: loop A/B/bulge A deleted RNA; test: Dot blot assay with RRE IIB variant loop A/B/bulge A deleted RNA; type: binding, HIV-1
[9] = test system: RRE IIB DNA; test: Dot blot assay with DNA of the same RRE IIB sequence; type: binding, HIV-1
[10] = test system: RRE IIB; test: RNase protection; type: binding, HIV-1; conditions: on ice
Outline: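 5′-³²P-labelled RRE-IIB (10 nM) mixed with unlabelled RRE-IIB (200 nM), refolded at 95 °C for 3 min, then snap-cooled on ice. Test compound added in 10 mM Tris pH 7, 100 mM KCl, 10 mM MgCl₂, then 4 hr on ice. Digestion on ice: RNase V1 0.002 U for 10 min; T1 1 U or A 20 ng for 1 hr. Stopped by precipitation, run on 12% urea PAGE with an alkaline-hydrolysis ladder, autoradiography.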

[11] = target: HIV-1 RRE IIB RNA; conditions: read-out: binding affinity (Kd) of hit BPBA; dot blot; cited from earlier work

For `NC[C@@H]1O[C@H](O[C@H]2[C@@H](O)[C@H](O[C@@H]3[C@@H](O)[C@H](N)C[C@H](N)[C@H]3O[C@H]3O[C@H](CN)[C@@H](O)[C@H](O)[C@H]3N)O[C@@H]2CO)[C@H](N)[C@@H](O)[C@@H]1O` [neomycin B], the “binding to RRE” value [1] is listed as “submicromolar”.
In the case of WKKGKBBAYWY [LPBA1], the “loss of binding affinity compared to BPBA1” value (“loss … compared to BPBA1” for short) [2] is reported as over 50 fold.
In the case of WKKWKKGKBBAYWY [LPBA4], the “loss … compared to BPBA1” value [2] is reported as “at least 5 fold”.
In the case of (WKK)2*KBBAYWY [BPBA1], the Kd ([2]; read-out: observed Kd in the presence of competing tRNA, 10-fold molar excess of bacterial tRNA relative to RRE IIB) is reported as 2.1 µM, the “increase of Kd compared to the wild type” value [3] is reported as ~ 3 fold and the Kd [4] is reported as 3.7 µM. For the same compound, the Kd [5] was 8.7 µM, the “lower affinity relative to RRE IIB” value [5] was 6 fold and the “lower affinity relative to RRE IIB” value [6] was over 10 fold. The “lower affinity relative to RRE IIB” value [7] was over 10 fold, the “loss in binding affinity / selectivity relative to RRE IIB” value [8] was over 75 fold and the “selectivity toward RNA over DNA” value ([9]; RRE IIB RNA versus RRE IIB DNA) was 23 fold. The Kd ([9]; read-out: dissociation constant) was 31.8 ± 6.6 µM, the “protection of RRE IIB from cleavage by RNase A” value ([10]; BPBA1 up to 20 µM) was “visibly protected U7, C21, and U36” and the “protection of RRE IIB from cleavage by RNase T1” value ([10]; BPBA1 up to 20 µM) was “no noticeable changes in band intensity”. For the same compound, the “protection of RRE IIB from cleavage by RNase V1” value ([10]; region A16 through G19, BPBA1 0.2 µM to 20 µM) was “concentration dependent protection” and the Kd [11] was 1.4 µM.
With WKKGKBBAYWYWKK [LPBA5] the “loss … compared to BPBA1” value [2] was “at least 5 fold”.
In the case of Ac(WKK)*KBBAYWY [LPBA3], the “loss … compared to BPBA1” value [2] is reported as over 50 fold.
